Tcruzi prolif – T. cruzi proliferation inhibition. T. cruzi beta-gal in NIH3T3, GalScreen luminescence, 90 h. inhibition, % at 8.34 µM. 77,000 compounds, 5.9% hits. AID 624255;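 active means mean inhibition above about 93%, with at least 55% of replicates each passing it, limit read from the data, passing the limit was not always enough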
Pf Dd2 growth – inhibitors of Plasmodium falciparum Dd2 growth; P. falciparum Dd2 growth, SYBR Green, 72 h; active compounds read low; activity change, % at 10 µM; 94,000 compounds, 2.3% hits; in the data active means activity change below about -80%
GASC1 inh – blocks human GASC-1 (KDM4C) demethylase activity. 96,000 compounds, 0.15% hits. GST-KDM4C 2-372, H3K9me3 peptide, LANCE TR-FRET. inhibition, % at 12.5 µM;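 active means mean replicate inhibition above about 25%, with at least 55% of replicates also reaching it, limit read from the data, passing the limit was not always enough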
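Material: N-terminal GST-fused human GASC-1 (KDM4C) fragment, residues 2-372. Input: 10 nM enzyme. Incubation: enzyme reaction 30 min, then detection 60 min, both room temperature. Doses: one test concentration per compound. Read-out basis: inhibition from TR-FRET ratio decrease. Detection: LANCE TR-FRET, excitation 340 nm, emissions 618 and 671 nm.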
IDH1 R132H inh – blocks human IDH1 R132H reductase activity. diaphorase/resazurin fluorescence, 60 min. AID 624101. 70,000 compounds, 0.18% hits. inhibition, % at 10 µM. O75874; in the data active means inhibition above about 34%;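 further: 0% = DMSO and 100% = no enzyme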
Target sequence (O75874 whole entry R132H): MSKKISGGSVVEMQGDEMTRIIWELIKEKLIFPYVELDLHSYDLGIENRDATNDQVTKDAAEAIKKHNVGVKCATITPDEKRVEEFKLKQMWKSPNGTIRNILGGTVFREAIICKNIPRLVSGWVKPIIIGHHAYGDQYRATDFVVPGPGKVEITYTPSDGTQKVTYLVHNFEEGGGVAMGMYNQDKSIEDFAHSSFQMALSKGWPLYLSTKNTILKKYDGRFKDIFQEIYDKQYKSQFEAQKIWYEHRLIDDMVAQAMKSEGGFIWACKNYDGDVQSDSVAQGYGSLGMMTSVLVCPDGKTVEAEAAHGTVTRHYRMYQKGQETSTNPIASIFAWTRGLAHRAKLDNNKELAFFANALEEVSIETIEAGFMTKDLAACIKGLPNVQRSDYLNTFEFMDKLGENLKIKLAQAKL
Numbers without * were called inactive; ? = inconclusive; . = no result given. Most compounds without a hit are left out; they make up all but 5.8% or so of the library.

SMILES | Tcruzi prolif | Pf Dd2 growth | GASC1 inh | IDH1 R132H inh
COc1cccc(C#Cc2cnc3c(c2)C(=O)N([C@@H](C)CO)C[C@H](C)[C@@H](CN(C)C(=O)C2CCOCC2)O3)c1 | . | -83* | -2 | -11
CCc1nc(N2[C@H](C#N)[C@H](c3ccccc3-c3ccccc3F)[C@H]2CO)sc1C | . | -86* | -4 | .
O=C(C[C@H]1C=C[C@H](NC(=O)C2CCC2)[C@H](CO)O1)Nc1nccs1 | . | 5 | -5 | 0
COc1cccc(C(=O)N2C[C@H]3[C@@H](c4ccccc42)[C@@H](CO)N3Cc2cccnc2)c1 | 84 | -7 | -2 | .
C[C@@H]1CN([C@H](C)CO)S(=O)(=O)c2ccc(C#Cc3ccc(F)cc3)cc2O[C@H]1CN(C)C(=O)c1ccccn1 | 88 | -50 | 3 | .
C[C@H](CO)N1C[C@H](C)[C@H](CN(C)CC2CCCCC2)Oc2ccc(NC(=O)Cc3ccccc3)cc2C1=O | 46 | -3 | 2 | .
CO[C@@H]1CC[C@@H]2CCOc3c(C#N)cccc3C(=O)N(C)C[C@@H](c3ccccc3)CC(=O)N(C)C[C@H]1O2 | -41 | -1 | 0 | 0
COc1ccc(S(=O)(=O)N(C)C[C@H]2OCCCC[C@@H](C)Oc3ccc(NS(=O)(=O)c4ccc(C)cc4)cc3C(=O)N([C@H](C)CO)C[C@@H]2C)cc1 | 7 | -18 | 0 | .
COc1ccc(NC(=O)Nc2ccc3c(c2)C(=O)N([C@@H](C)CO)C[C@H](C)[C@H](CN(C)C(=O)Nc2ccc(OC)cc2)OCCCC[C@@H](C)O3)cc1 | . | -71 | 2 | 0
CC(C)CC#Cc1ccc([C@H]2[C@@H](CO)N3C(=O)CN(C(=O)Cc4ccccc4)C[C@H]23)cc1 | . | -85* | 0 | .
COc1ccccc1S(=O)(=O)N1CC[C@@H]2[C@@H](CO)N(C)c3ccc(-c4ccc(C#N)cc4)cc3[C@@H]21 | 23 | -19 | -9 | .
COc1ccc2c3c(n(C)c2c1)[C@H](CO)N(Cc1ccncc1)CC31CCN(C(=O)Cc2ccncc2)CC1 | . | -87* | 0 | .
COc1ccc2c3c(n(C)c2c1)[C@@H](CO)N(C(=O)c1ccccc1)CC31CCN(C(=O)c2ccccc2)CC1 | . | -87* | 0 | .
CCC(=O)N1[C@H](CO)[C@H](c2ccc(C3=CCCC3)cc2)[C@H]1CNC(=O)CN(C)C | 4 | 11 | 4 | .
Cc1noc(C)c1NC(=O)Nc1ccc2c(c1)C(=O)N([C@@H](C)CO)C[C@H](C)[C@@H](CN(C)C(=O)CCCN(C)C)OCCCC[C@@H](C)O2 | 48 | 40 | 0 | -2
COc1cccc(C(=O)Nc2ccc3c(c2)C(=O)N(C)C[C@H](OC)[C@H](C)CN(CCc2ccccc2)[C@@H](C)CO3)c1 | ? | -58 | 2 | 0
COc1ccc2c3c(n(C)c2c1)[C@H](CO)N(C(=O)Nc1ccc(F)cc1)CC31CN(Cc2cccnc2)C1 | . | -89* | 1 | .
C[C@@H]1CN([C@@H](C)CO)C(=O)c2cc(NC(=O)Nc3ccc(C(F)(F)F)cc3)ccc2O[C@@H]1CN(C)CC1CCCCC1 | 71 | -83* | -1 | 1
CC(C)CC#Cc1ccc([C@@H]2[C@H](CO)N3C(=O)CN(C(=O)CN4CCOCC4)C[C@@H]23)cc1 | . | 5 | 0 | .
COc1ccccc1C#Cc1ccc([C@@H]2[C@@H](C#N)N(C(=O)C3CCCCC3)[C@H]2CO)cc1 | 85 | -91* | . | .
C[C@@H]1CCCCO[C@@H](CN(C)S(=O)(=O)c2ccc(Cl)cc2)[C@@H](C)CN([C@@H](C)CO)C(=O)c2cc(NC(=O)Nc3ccc(C(F)(F)F)cc3)ccc2O1 | 55 | -83* | -2 | .
OC[C@@H]1[C@@H](c2ccccc2)C2(CN(Cc3ccccc3F)C2)N1Cc1ccccc1F | . | -88* | -2 | .
C[C@@H]1CN([C@H](C)CO)C(=O)c2cc(NC(=O)Nc3ccc(F)cc3)ccc2O[C@@H](C)CCCCO[C@@H]1CN(C)C(=O)C1CCCCC1 | 57 | -92* | 1 | .
CCCC#Cc1cnc2c(c1)C(=O)N([C@@H](C)CO)C[C@H](C)[C@@H](CN(C)C(=O)Nc1cc(F)ccc1F)O2 | 79 | -75 | -1 | -2
